Experiment [1] addresses Glyceraldehyde-3-phosphate dehydrogenase (Plasmodium falciparum) (UniProt Q8T6B1). Kind of experiment: Inhibition of recombinant Plasmodium falciparum GAPDH expressed in Escherichia coli assessed as ratio of kinact to Ki by Kitz-Wilson double-reciprocal plot. In a few lines:
(§1)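 Pf GAPDH incubated with inhibitor, aliquots withdrawn over time for activity assay; control enzyme kept without inhibitor under the same conditions. Activity normalized to the inhibitor-free value. Time courses fitted to a sum of two exponential decays. kobs obtained by fitting residual activity versus incubation time to a mechanism-based inhibition equation (kinact, Ki). Duplicates.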

For experiment [2] the target is unchanged. The experiment can be described thus: Inhibition of recombinant Plasmodium falciparum GAPDH expressed in Escherichia coli by time course assay. Put shortly:
as §1

Experiment [3] shares this target. Kind of experiment: Inhibition of recombinant Plasmodium falciparum GAPDH expressed in Escherichia coli at 50 to 200 uM by time course assay. To be noted: TDE = time-dependent effect. Put shortly: as §1
Experiment [4] has the same target. The experiment can be described thus: Irreversible inhibition of recombinant Plasmodium falciparum GAPDH expressed in Escherichia coli by time course assay. In a few lines: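 Pf GAPDH was incubated with inhibitor at 50–300 μM, and enzyme activity was assayed over the incubation time. Activity was normalized to the same enzyme kept under identical conditions without inhibitor. Residual-activity time courses were fitted to a sum of two exponential decays. kobs was obtained by fitting the mechanism-based inhibition equation, giving kinact and Ki. Experiments were done in duplicate.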

The target is the same in experiment [5]. Kind of experiment: Inhibition of recombinant Plasmodium falciparum GAPDH expressed in Escherichia coli by UV-vis spectroscopy. In a few lines: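 Enzyme at 400 μM incubated with inhibitor. Absorption spectra recorded until reaction completion to follow loss of the Racker band.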
Experiment [6] has the same target. The experiment can be described thus: Inhibition of unmodified recombinant Plasmodium falciparum GAPDH at 200 uM measured after overnight incubation by mass spectroscopy in presence of trypsin. Put shortly:
(§2)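 Pf GAPDH incubated overnight with inhibitor at 200 μM. MALDI-TOF on undigested protein (double-layer CHCA matrix) or on tryptic digests (thin-layer CHCA), with MS/MS. Cys alkylation checked by 1 h treatment of 20 μM enzyme with 10-fold excess iodoacetamide before analysis.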

The target in experiment [7] is Glyceraldehyde-3-phosphate dehydrogenase (Homo sapiens) (UniProt P04406). Kind of experiment: Inhibition of human GAPDH assessed as ratio of kinact to Ki by Kitz-Wilson double-reciprocal plot at pH 7.4.
Glyceraldehyde-3-phosphate dehydrogenase (Homo sapiens), sequence (P04406 2-335 limits assumed): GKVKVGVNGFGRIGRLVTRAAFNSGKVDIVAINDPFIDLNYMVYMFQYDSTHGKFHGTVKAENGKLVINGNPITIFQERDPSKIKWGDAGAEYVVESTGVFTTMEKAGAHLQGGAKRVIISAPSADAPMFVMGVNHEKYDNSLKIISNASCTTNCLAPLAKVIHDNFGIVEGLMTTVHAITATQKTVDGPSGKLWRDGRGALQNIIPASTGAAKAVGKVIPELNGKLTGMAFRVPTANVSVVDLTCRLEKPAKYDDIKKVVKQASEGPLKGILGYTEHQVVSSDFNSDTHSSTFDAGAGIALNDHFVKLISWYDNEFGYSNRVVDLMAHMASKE
The target in experiment [8] is Glyceraldehyde-3-phosphate dehydrogenase (Plasmodium falciparum) (UniProt Q8T6B1). Kind of experiment: Inhibition of undigested recombinant Plasmodium falciparum GAPDH at 200 uM measured after overnight incubation by mass spectroscopy. In a few lines:
as §2

The target is the same in experiment [9]. The experiment can be described thus: Inhibition of recombinant Plasmodium falciparum GAPDH expressed in Escherichia coli at 50 to 300 uM by time course assay. In a few lines:
as §1

Structures are written as SMILES. The source made the active and inactive calls. The rule behind the calls is not given here.

Glyceraldehyde-3-phosphate dehydrogenase (Plasmodium falciparum), sequence (Q8T6B1 as listed by the source): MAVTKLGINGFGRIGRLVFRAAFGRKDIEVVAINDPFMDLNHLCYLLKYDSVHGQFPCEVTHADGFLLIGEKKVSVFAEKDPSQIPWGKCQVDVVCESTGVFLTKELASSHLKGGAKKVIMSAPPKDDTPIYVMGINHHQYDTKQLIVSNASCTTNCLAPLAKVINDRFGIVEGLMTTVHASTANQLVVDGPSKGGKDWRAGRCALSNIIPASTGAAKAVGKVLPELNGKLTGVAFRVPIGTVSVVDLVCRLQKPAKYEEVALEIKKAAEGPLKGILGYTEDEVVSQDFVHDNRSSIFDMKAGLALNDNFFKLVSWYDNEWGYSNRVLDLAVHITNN

With `CC(C)(C)OC(=O)N1CC2ON=C(Br)C2C1` (racemic), the Ratio in experiment [1] was found to be 4.8 M⁻¹ s⁻¹. The inhibition entry was “Dose-dependent effect” in experiment [2] and “tde” in experiment [3].
For `O=C(O)CC1CC(Br)=NO1` (racemic), in that order: 0.7 M⁻¹ s⁻¹, “Dose-dependent effect” and “tde”.
In the case of `N[C@H](C(=O)O)[C@@H]1CC(Br)=NO1`, in experiment [1], the Ratio turned out to be 0.7 M⁻¹ s⁻¹. In addition, the inhibition result in experiment [2] is “Dose-dependent effect”; in experiment [3], “tde”. The inhibition result in experiment [4] was “Active”.
On to `BrC1=NOC(c2ccccc2)C1` (racemic), for which, in [1], the Ratio is 10.3 M⁻¹ s⁻¹. In addition, the inhibition entry in experiment [2] was “Dose-dependent effect”; in experiment [3] it was “tde”. Also, the inhibition result in experiment [4] and in [5] was “Active” in each case.
For `N[C@H](C(=O)O)[C@@H]1CC(Cl)=NO1`, the results for the inhibition entry in experiment [2] and in [3] were “Dose-dependent effect” and “tde”, respectively. For the same compound, the inhibition entry in experiment [4] is “Active”.
Turning to `O=C(N[C@H](C(=O)O)[C@@H]1CC(Br)=NO1)OCc1ccccc1`, the Ratio in experiment [1] turned out to be 2.6 M⁻¹ s⁻¹. The figures for the inhibition entry in [2] and in [3] were “Dose-dependent effect” and “tde”, respectively. Further, the inhibition entry in [6] was “Active”.
With `C=CC(N)=O`, the Ratio in experiment [7] is 0.053 M⁻¹ s⁻¹.
On to `BrC1=NOC(c2ccncc2)C1` (racemic), for which the Ratio in experiment [1] was 0.47 M⁻¹ s⁻¹. In addition, the results for the inhibition entry in experiment [2] and in [3] were “Dose-dependent effect” and “tde”, respectively.
In the case of `N[C@H](C(=O)OCc1ccccc1)[C@@H]1CC(Br)=NO1`, the Ratio in [1] stood at 6.6 M⁻¹ s⁻¹. Besides, the inhibition entry in [2] is “Dose-dependent effect”; in experiment [3] it was “tde”. Besides, in [8], the inhibition entry is “Active”.
For the compound `CC(C)(C)OC(=O)NCC1CC(Br)=NO1` (racemic), the inhibition result in [9] and in [8] was “Active” throughout. In addition, the Ratio in experiment [1] is 2.9 M⁻¹ s⁻¹. For the same compound, the inhibition result in experiment [2] is “Dose-dependent effect”.
In the case of `Oc1ccc(C2CC(Br)=NO2)cc1` (racemic), the Ratio in experiment [1] came out at 3.1 M⁻¹ s⁻¹. The inhibition entry in experiment [2] is “Dose-dependent effect”; in experiment [3], “tde”.
Consider `ClC1=NOC(c2ccccc2)C1` (racemic), for which the results for the inhibition result in experiment [2] and in experiment [3] were “Dose-dependent effect” and “tde”, respectively. For the same compound, in experiment [4], the inhibition result was “Active”.
In the case of `COC(=O)[C@@H](N)[C@@H]1CC(Br)=NO1`, the Ratio in [1] worked out at 10.7 M⁻¹ s⁻¹. In addition, the inhibition entry in experiment [2] is “Dose-dependent effect”; in experiment [3] it was “tde”. Besides, the inhibition entry in [8] and in experiment [6] was “Active” throughout.
Take `C=CC=O`: the Ratio in [7] came to 297 M⁻¹ s⁻¹.
